We go through nine molecules from ChEMBL document CHEMBL5104102, “Discovery of FtsZ inhibitors by virtual screening as antibacterial agents and study of the inhibition mechanism” (RSC Med Chem, 2022).

Test [1] concerns Escherichia coli. In words: Antibacterial activity against Escherichia coli 25922 assessed as inhibition of bacterial growth incubated for 18 hrs by CLSI protocol based two fold serial dilution method. The test is classed as functional. A digest of the protocol: (§1)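 B. subtilis 168 or E. coli ATCC 25922 was grown in MHB and tested by CLSI-based broth microdilution. An overnight culture (37 °C, 250 rpm) was diluted tenfold, grown 2 h, and set to 5 × 10^6 CFU mL−1 by A600. Cells were added to two-fold serial compound dilutions (1% DMSO) and incubated 18 h at 37 °C. Read-out was A600, in duplicate. MIC was the lowest concentration giving A600 < 0.1.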

The subject of test [2] is Staphylococcus aureus. In words: Antibacterial activity against Staphylococcus aureus 29213 assessed as inhibition of bacterial growth incubated for 18 hrs by CLSI protocol based two fold serial dilution method. The test is classed as functional. An outline of the steps: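 S. aureus ATCC 29213 was grown in CAMHB and tested by CLSI-based broth microdilution. An overnight culture (37 °C, 250 rpm) was diluted tenfold, grown 2 h, and set to 5 × 10^6 CFU mL−1. Cells were added to two-fold serial compound dilutions (1% DMSO) and incubated 18 h at 37 °C. Read-out was A600, in duplicate. MIC was the lowest concentration with A600 < 0.1.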

Test [3] concerns Bacillus subtilis. Kind of test: Antibacterial activity against Bacillus subtilis 168 assessed as inhibition of bacterial growth incubated for 18 hrs by CLSI protocol based two-fold serial dilution assay. The test is classed as functional. An outline of the steps:
as §1

Test [4] has as its system Staphylococcus aureus. In words: Antibacterial activity against methicillin-resistant Staphylococcus aureus BAA 41 assessed as inhibition of bacterial growth incubated for 18 hrs by CLSI protocol based two fold serial dilution method. Type of test: functional. An outline of the steps: (§2)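 CAMHB culture grown overnight at 37 °C with shaking at 250 rpm, diluted 10-fold, and grown 2 h. Inoculum set to 5 × 10^6 CFU mL−1 by A600. Compounds in DMSO were serially diluted two-fold, with 1% DMSO per well. Read at A600 after 18 h at 37 °C. MIC is the lowest concentration giving A600 < 0.1. Run in duplicate.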

Test [5] relates to Staphylococcus aureus. Kind of test: Antibacterial activity against methicillin-resistant Staphylococcus aureus ATCC 33592 assessed as inhibition of bacterial growth incubated for 18 hrs by CLSI protocol based two fold serial dilution method. Type of test: functional. An outline of the steps: as §2
For test [6], the system named is Staphylococcus aureus. Kind of test: Antibacterial activity against methicillin-resistant Staphylococcus aureus ATCC 33591 assessed as inhibition of bacterial growth incubated for 18 hrs by CLSI protocol based two fold serial dilution method. The test is classed as functional. A digest of the protocol: as §2
Test [7] has as its system Staphylococcus aureus. In words: Antibacterial activity against methicillin-resistant Staphylococcus aureus ATCC 43300 assessed as inhibition of bacterial growth incubated for 18 hrs by CLSI protocol based two fold serial dilution method. The test is classed as functional. An outline of the steps: as §2
The subject of test [8] is Staphylococcus aureus. In words: Antibacterial activity against methicillin-resistant Staphylococcus aureus BAA 44 assessed as inhibition of bacterial growth incubated for 18 hrs by CLSI protocol based two fold serial dilution method. The test is classed as functional. A digest of the protocol: as §2
Test [9] relates to Staphylococcus aureus. In words: Antibacterial activity against methicillin-resistant Staphylococcus aureus BAA 1720 assessed as inhibition of bacterial growth incubated for 18 hrs by CLSI protocol based two fold serial dilution method. The test is classed as functional. A digest of the protocol:
as §2

The test system of test [10] is Staphylococcus aureus. Kind of test: Synergistic antibacterial activity against methicillin-resistant Staphylococcus aureus BAA 41 assessed as FICI incubated for 18 hrs in presence of S2727 by checkerboard assay. The test is classed as functional. A digest of the protocol:
(§3)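 Checkerboard against MRSA BAA 41. Compound two-fold serially diluted across the plate and methicillin down it. Inoculum 5 × 10^5 CFU mL−1, with untreated-cell columns. Incubated at 37 °C for 16–24 h and growth read as A600. FICI computed from the combined MICs, and <0.5 taken as synergy.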

The subject of test [11] is Staphylococcus aureus. In words: Synergistic antibacterial activity against methicillin-resistant Staphylococcus aureus BAA 41 assessed as FICI incubated for 18 hrs in presence of PC190723 by checkerboard assay. Type of test: functional. A digest of the protocol:
as §3

In test [12] the test system is Staphylococcus aureus. In words: Synergistic antibacterial activity against methicillin-resistant Staphylococcus aureus BAA 41 assessed as inhibition of bacterial growth incubated for 18 hrs in presence of PC190723 by checkerboard assay. Type of test: functional.
Test [13] relates to Staphylococcus aureus. Kind of test: microbe, parasite or virus in culture. The note with it: BAA 41, 18 h.
For test [14], the system named is Staphylococcus aureus. In words: Synergistic antibacterial activity against methicillin-resistant Staphylococcus aureus BAA 41 assessed as FICI incubated for 18 hrs in presence of S2163 by checkerboard assay. The test is classed as functional. An outline of the steps:
as §3

For test [15], the system named is Staphylococcus aureus. In words: microbe, parasite or virus in culture. The note with it: BAA 41, 18 h. The source holds these as a separate data set.
The subject of test [16] is Staphylococcus aureus. Kind of test: Synergistic antibacterial activity against methicillin-resistant Staphylococcus aureus BAA 41 assessed as inhibition of bacterial growth incubated for 18 hrs in presence of methicillin by checkerboard assay. The test is classed as functional. A digest of the protocol:
(§4)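 Checkerboard: test compound serially diluted two-fold across the plate and methicillin serially diluted down it. Bacteria added at 5 × 10^5 CFU mL−1. Incubated at 37 °C for 16–24 h, then growth read at A600. Untreated-cell columns included. FICI calculated from the combination MICs.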

For test [17], the system named is Staphylococcus aureus. Kind of test: Synergistic antibacterial activity against methicillin-resistant Staphylococcus aureus BAA 41 assessed as FICI incubated for 18 hrs in presence of methicillin by checkerboard assay. The test is classed as functional. A digest of the protocol:
as §4

The test system of test [18] is Escherichia coli. In words: Synergistic antibacterial activity against Escherichia coli 25922 assessed as inhibition of bacterial growth incubated for 18 hrs in presence of PMBN by checkerboard assay. Type of test: functional. An outline of the steps: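 E. coli ATCC 25922 was tested in MHB by the broth microdilution format with two-fold serial compound dilutions. Polymyxin B nonapeptide was added to each well at 20 μg mL−1 final before adding bacteria at 5 × 10^5 CFU mL−1. Growth was read by A600.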

Values after ≈ are worked out from the molar mass of the structure shown.

`Cc1cnc(-c2cc(N3CCN(C(=O)CCS(C)(=O)=O)CC3)ncc2Cl)c(C)c1`: the MIC in test [1], in test [2] and in test [3] was greater than 128 µg/mL in each case.
Take `COCCOc1ccc2c(c1)ncn2-c1ccc2cccc(N3CCC(N)CC3)c2n1`: the MIC in test [1], in test [2] and in test [3] was greater than 128 µg/mL throughout.
Regarding `COc1ccc(-c2cc3c(C)nc(N)nc3n([C@H]3CC[C@H](OCCO)CC3)c2=O)cn1` [PF-04691502], the MIC in [1], in test [2] and in test [3] was greater than 128 µg/mL each time.
Consider `CCOC(=O)C(CCc1ccccc1)NC(C)C(=O)N1Cc2ccccc2CC1C(=O)O.Cl` (stereo unspecified), for which the MIC in test [1], in [2] and in test [3] was greater than 128 µg/mL in each case.
Turning to `CN(C)C(=O)[C@H](O)[C@H](Cc1ccccc1)NC(=O)c1cc2cc(Cl)ccc2[nH]1`, the MIC was greater than 128 µg/mL in test [4]; greater than 128 µg/mL in [1]; greater than 128 µg/mL in [5]; greater than 128 µg/mL in test [6]; 32 µg/mL (≈ 80 µM) in [7]; greater than 128 µg/mL in [2]. Besides, the MIC was greater than 128 µg/mL in test [8], greater than 128 µg/mL in test [9] and 16 µg/mL (≈ 40 µM) in test [3].
`COc1ccccc1S(=O)(=O)Nc1ccc2c(c1)CN(C)C(=O)N2`: the MIC in [1], in test [2] and in [3] was greater than 128 µg/mL throughout.
For the molecule `COc1cccc(OC)c1C(=O)N[C@@H]1C(=O)N2[C@@H]1SC(C)(C)[C@@H]2C(=O)O` [METHICILLIN], the MIC in test [4] is 1020 µg/mL (≈ 2690 µM); in [5], 256 µg/mL (≈ 673 µM); in [6], 512 µg/mL (≈ 1350 µM); in test [7] it was 256 µg/mL (≈ 673 µM); in test [12], 4 µg/mL; in test [13], 1 µg/mL (≈ 2.63 µM). For the same molecule, the MIC in [8] worked out at 512 µg/mL (≈ 1350 µM); in [9], 256 µg/mL (≈ 673 µM); in test [15], 4 µg/mL (≈ 10.5 µM). In addition, the “fractional inhibitory concentration index (FICI)” value in test [10] is 0.5; in test [11] it was 0.52; in test [14], greater than 1.
For `CCc1cncnc1N1CCN(Cc2nc3cc(C(F)(F)F)ccc3[nH]2)CC1`, the MIC in test [4] was 64 µg/mL (≈ 164 µM); in [1], greater than 128 µg/mL; in test [5], 64 µg/mL (≈ 164 µM); in test [6] it was 64 µg/mL (≈ 164 µM); in test [7], 32 µg/mL (≈ 82 µM); in test [2] it was 128 µg/mL (≈ 328 µM). The MIC in test [8] is 64 µg/mL (≈ 164 µM); in [9] it was 64 µg/mL (≈ 164 µM); in test [16], 128 µg/mL; in [3] it was 128 µg/mL (≈ 328 µM); in [18], 64 µg/mL. Further, the “fractional inhibitory concentration index (FICI)” value in [17] is reported as greater than 1.
Turning to `CC1(C)CC(=O)c2c(C(F)(F)F)nn(-c3ccc(C(N)=O)c(N[C@H]4CC[C@H](OC(=O)CN)CC4)c3)c2C1` [SNX 5422], the MIC in test [1], in [2] and in [3] was greater than 128 µg/mL each time.
